Source: ChEMBL document CHEMBL4177771, “Endoplasmic Reticulum-Localized Two-Photon-Absorbing Boron Dipyrromethenes as Advanced Photosensitizers for Photodynamic Therapy” (J Med Chem, 2018)
Each block holds one compound with its values, some of them ahead of it. The source made the active and inactive calls. The rule behind the calls is not given here.

Assays:
[1] = Induction of singlet oxygen generation in PBS assessed as increase in decay of DPBF at 2 uM by spectroscopic method; type: functional
[2] = Dark toxicity against human HeLa cells assessed as decrease in cell viability at 0.5 to 8 uM incubated for 2 hrs by MTT assay; type: cell-based
Summary of the method: (§1)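 Cells seeded at 2 × 10^5 cells mL−1 in 96-well plates 24 h before; incubated with compound (0.4–0.0125 μM or 8–0.5 μM series) in dark 2 h, washed with PBS, re-fed, kept unirradiated. MTT (3 mg mL−1) added, 4 h at 37 °C, DMSO added, absorbance at 490 nm. Mean ± SEM of three independent experiments, each in quadruplicate. HepG2 cells were grown in RPMI 1640 and HeLa in DMEM.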

[3] = Drug uptake in human HepG2 cells at 4 uM after 4 hrs by flow cytometric method; type: ADME, cell-based; conditions: hepg2, 4 h
Summary of the method: (§2)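 Cells in 35 mm dishes incubated in RPMI 1640 at 37 °C, 5% CO2, with 2 μM for 2 h or 4 μM for 4 h. Rinsed, trypsinised, pelleted at 400g, resuspended in HBSS. Flow cytometry on 10^4 cells: excitation 640 nm, emission 720–840 nm. Triplicate; mean ± SD of three independent experiments.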

[4] = Drug uptake in mitochondria of human HeLa cells at 4 uM after 4 hrs by Mito-tracker green-based confocal microscopic method; type: ADME
Summary of the method: (§3)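 Cells on glass-bottom dishes given 2 μM for 2 h or 4 μM for 4 h at 37 °C. After PBS washes, stained in HBSS with 0.2 μM ER-tracker or Mito-tracker green for 15 min at 37 °C. Confocal imaging: trackers excited at 488 nm, emission 500–570 nm; BODIPY excited at 633 nm, emission 650–760 nm.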

HepG2 = test: Photocytotoxicity against human HepG2 cells assessed as decrease in cell viability preincubated in dark for 2 hrs followed by illumination by halogen lamp for 20 mins by MTT assay; type: functional, cell-based
Summary of the method: (§4)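 Cells seeded at 2 × 10^5 cells mL−1 in 96-well plates 24 h before; 2 h dark incubation with compound (0.0125–0.4 μM or 0.5–8 μM), PBS wash, re-feed. Then 300 W halogen lamp with red filter (λ > 610 nm), 40 mW cm−2, 20 min at r.t. (48 J cm−2). MTT read-out at 490 nm. IC50 = concentration killing 50% of cells. Three independent experiments, quadruplicate.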

[5] = Drug uptake in endoplasmic reticulum of human HepG2 cells at 4 uM after 4 hrs by ER-tracker green-based confocal microscopic method; type: ADME, subcellular; conditions: hepg2, 4 h; summary of the method: as §3
[6] = Drug uptake in lysosome of human HeLa cells at 4 uM after 4 hrs by […]-based confocal microscopic method; type: ADME, subcellular
[7] = Induction of singlet oxygen generation in DMF assessed as increase in decay of DPBF at 1 uM by spectroscopic method
[8] = Drug uptake in mitochondria of human HepG2 cells at 4 uM after 4 hrs by Mito-tracker green-based confocal microscopic method; type: ADME; conditions: hepg2, 4 h; summary of the method: as §3
[9] = Drug uptake in lysosome of human HepG2 cells at 4 uM after 4 hrs by […]-based confocal microscopic method; type: ADME, subcellular; conditions: hepg2, 4 h
HeLa = test: Photocytotoxicity against human HeLa cells assessed as decrease in cell viability preincubated in dark for 2 hrs followed by illumination by halogen lamp for 20 mins by MTT assay; type: functional, cell-based; summary of the method: as §4
[10] = Drug uptake in human HeLa cells at 4 uM after 4 hrs by flow cytometric method; type: ADME, cell-based; summary of the method: as §2
[11] = Stability of the compound in PBS at 2 uM measured over 25 mins in presence of illumination by halogen lamp; type: physicochemical; conditions: buffer
[12] = Dark toxicity against human HepG2 cells assessed as decrease in cell viability at 0.5 to 8 uM incubated for 2 hrs by MTT assay; type: cell-based; conditions: hepg2, 2 h; summary of the method: as §1
[13] = Drug uptake in endoplasmic reticulum of human HeLa cells at 4 uM after 4 hrs by ER-tracker green-based confocal microscopic method; type: ADME, subcellular; summary of the method: as §3
[14] = Drug uptake in endoplasmic reticulum of human HepG2 cells at 2 uM after 2 hrs by ER-tracker green-based confocal microscopic method; type: ADME, subcellular; conditions: hepg2, 2 h; summary of the method: as §3
[15] = Drug uptake in lysosome of human HeLa cells at 2 uM after 2 hrs by […]-based confocal microscopic method; type: ADME, subcellular
[16] = Drug uptake in endoplasmic reticulum of human HeLa cells at 2 uM after 2 hrs by ER-tracker green-based confocal microscopic method; type: ADME, subcellular; summary of the method: as §3
[17] = Drug uptake in mitochondria of human HepG2 cells at 2 uM after 2 hrs by Mito-tracker green-based confocal microscopic method; type: ADME; conditions: hepg2, 2 h; summary of the method: as §3
[18] = Drug uptake in lysosome of human HepG2 cells at 2 uM after 2 hrs by […]-based confocal microscopic method; type: ADME, subcellular; conditions: hepg2, 2 h
[19] = Drug uptake in mitochondria of human HeLa cells at 2 uM after 2 hrs by Mito-tracker green-based confocal microscopic method; type: ADME; summary of the method: as §3

Drug uptake [3]: Active
Drug uptake [4]: Not Active
Drug uptake [5]: Active
Drug uptake [6]: Not Active
Drug uptake [8]: Not Active
Drug uptake [9]: Not Active
Drug uptake [10]: Active
Stability [11]: Stable
Drug uptake [13]: Active
SMILES: COCCOCCOCCn1c2ccccc2c2cc(/C=C/C3=[N+]4C(=C(c5ccc(OCC(=O)NCCc6ccc(S(=O)(=O)NC(=O)NC7CCCCC7)cc6)cc5)c5c(C)c(Br)c(/C=C/c6ccc7c(c6)c6ccccc6n7CCOCCOCCOC)n5[B-]4(F)F)C(C)=C3Br)ccc21
Activity [1]: Active
Activity [2]: Non-Toxic
IC50 (HepG2): 5.2 µM
Activity [7]: Active
IC50 (HeLa): 3.2 µM
Activity [12]: Non-Toxic

Drug uptake [14]: Not Active
Drug uptake [15]: Not Active
Drug uptake [16]: Not Active
Drug uptake [17]: Not Active
Drug uptake [18]: Not Active
Drug uptake [19]: Not Active
SMILES: CCOC(=O)COc1ccc(C2=C3C(C)=C(Br)C(/C=C/c4ccc(OCCOCCOCCOC)cc4)=[N+]3[B-](F)(F)n3c(/C=C/c4ccc(OCCOCCOCCOC)cc4)c(Br)c(C)c32)cc1
